Paper PMC5774489 (OncoTargets and therapy, 2018)
Read-outs that look alike come from different tables or passages of the source.

Key:
Assay type in all cases: cell-based
[1] = system: HepG2 human hepatocarcinoma; assay: MTT antiproliferative activity, HepG2; conditions: read-out: IC50, HepG2
Procedure, shortened: (§1)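 Cells were pre-incubated for 24 h at 37°C in 5% CO2. Medium was replaced with test compound at 10−4, 10−5, 10−6, 10−7 and 10−8 M for 72 h at 37°C. After a PBS wash, MTT was added for at least 4 h at 37°C and OD was read at 570 nm. IC50 (50% cell killing) came from percent viability versus log concentration; mean ± SEM, n=3.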

[2] = system: MCF-7 human breast cancer cells; assay: MTT antiproliferative activity, MCF-7; conditions: read-out: IC50, MCF-7
Procedure, shortened: as §1

[3] = system: HCT-116 human colon cancer cells; assay: MTT antiproliferative activity, HCT-116; conditions: read-out: IC50, HCT-116
Procedure, shortened: as §1

[4] = system: Helf human embryonic lung fibroblast; assay: MTT antiproliferative activity, Helf; conditions: read-out: IC50, Helf, 72 h
Procedure, shortened: as §1

[5] = system: human normal liver cells (L02); assay: MTT antiproliferative activity, L02; conditions: read-out: IC50, L02, 72 h
Procedure, shortened: as §1

[6] = system: A549 human adenocarcinomic alveolar basal epithelial cells; assay: MTT antiproliferative activity, A549; conditions: read-out: IC50, A549
Procedure, shortened: as §1

[7] = system: B16F10 mouse melanoma cells; assay: MTT antiproliferative activity, B16F10; conditions: read-out: IC50, B16F10
Procedure, shortened: as §1

[8] = system: selected malignant cell lines (B16F10, MCF-7, HCT-116, A549, HepG2); assay: MTT antiproliferative activity, selected malignant cell lines as a panel; conditions: 72 h, read-out: IC50 values, range over the selected malignant cell lines
Procedure, shortened: as §1

[9] = MTT, mean ± SEM, n=3, normal cells

| IC50 ([1]; Homo sapiens, HepG2, 72 h) [µM] | IC50 ([2]; Homo sapiens, MCF7, 72 h) [µM] | IC50 ([3]; Homo sapiens, HCT-116, 72 h) [µM] | IC50 [8] [µM] | IC50 ([7]; Mus musculus, B16-F10, 72 h) [µM] | SMILES | IC50 ([1]; MTT, 72 h, mean ± SEM, n=3) [µM] | IC50 ([2]; MTT, 72 h, mean ± SEM, n=3) [µM] | IC50 ([3]; MTT, 72 h, mean ± SEM, n=3) [µM] | IC50 [4, 9] [µM] | IC50 [5, 9] [µM] | IC50 ([6]; MTT, 72 h, mean ± SEM, n=3) [µM] | IC50 ([7]; MTT, 72 h, concentration that caused 50% cell killing, mean ± SEM, n=3) [µM] | IC50 ([4]; Homo sapiens, HELF) [µM] | IC50 ([5]; Homo sapiens) [µM] | IC50 ([6]; Homo sapiens, A549, 72 h) [µM] |
| --- | --- | --- | --- | --- | --- | --- | --- | --- | --- | --- | --- | --- | --- | --- | --- |
|  |  |  |  |  | N.N.[Cl][Pt][Cl] [Cisplatin] | 4.77 ± 0.62 | 7.83 ± 0.52 | 9.45 ± 1.04 | 21.8 ± 3.03 | 9.17 ± 0.83 | 12.7 ± 1.85 | 11.7 ± 0.95 |  |  |  |
| 30.4 ± 5.14 | 17.5 ± 1.72 | 27.3 ± 3.28 | 17.5 to 38.3 | 27 ± 2.5 | C=C(C)[C@@H]1CC[C@]2(C(=O)O)CC[C@]3(C)[C@H](CC[C@@H]4[C@@]5(C)CC[C@H](O)C(C)(C)[C@@H]5CC[C@]43C)[C@@H]12 [BA, Betulinic acid] |  |  |  |  |  |  |  | 62 ± 8.61 | 96.3 ± 7.99 | 38.3 ± 5.9 |
